Measurements taken from ChEMBL document CHEMBL4043093, “2-Oxo-3, 4-dihydropyrimido[4, 5-d]pyrimidinyl derivatives as new irreversible pan fibroblast growth factor receptor (FGFR) inhibitors” (Eur J Med Chem, 2017).

Tests used:
[1] = molecular target: Serine/threonine-protein kinase Nek11 (Homo sapiens) (UniProt Q8NG66); assay: Inhibition of wild-type human partial length NEK11 (M1 to E313 residues) expressed in HEK293 cells assessed as residual activity at 1000 nM after 30 mins by Kinomescan method relative to control; assay type: cell-based
[2] = molecular target: Homeodomain-interacting protein kinase 4 (Homo sapiens) (UniProt Q8NE63); assay: Inhibition of wild-type human partial length HIPK4 (M1 to V384 residues) expressed in Escherichia coli BL21 assessed as residual activity at 1000 nM after 30 mins by Kinomescan method relative to control
[3] = molecular target: Mitogen-activated protein kinase 10 (Homo sapiens) (UniProt P53779); assay: Inhibition of wild-type human partial length JNK3 (V28 to Q422 residues) expressed in HEK293 cells assessed as residual activity at 1000 nM after 30 mins by Kinomescan method relative to control; assay type: cell-based
[4] = molecular target: Ephrin type-A receptor 2 (Homo sapiens) (UniProt P29317); assay: Inhibition of wild-type human partial length EPHA2 (T593 to V891 residues) expressed in Escherichia coli BL21 assessed as residual activity at 1000 nM after 30 mins by Kinomescan method relative to control
Chain of Ephrin type-A receptor 2 (Homo sapiens) (P29317 whole entry, the tested form may be a part): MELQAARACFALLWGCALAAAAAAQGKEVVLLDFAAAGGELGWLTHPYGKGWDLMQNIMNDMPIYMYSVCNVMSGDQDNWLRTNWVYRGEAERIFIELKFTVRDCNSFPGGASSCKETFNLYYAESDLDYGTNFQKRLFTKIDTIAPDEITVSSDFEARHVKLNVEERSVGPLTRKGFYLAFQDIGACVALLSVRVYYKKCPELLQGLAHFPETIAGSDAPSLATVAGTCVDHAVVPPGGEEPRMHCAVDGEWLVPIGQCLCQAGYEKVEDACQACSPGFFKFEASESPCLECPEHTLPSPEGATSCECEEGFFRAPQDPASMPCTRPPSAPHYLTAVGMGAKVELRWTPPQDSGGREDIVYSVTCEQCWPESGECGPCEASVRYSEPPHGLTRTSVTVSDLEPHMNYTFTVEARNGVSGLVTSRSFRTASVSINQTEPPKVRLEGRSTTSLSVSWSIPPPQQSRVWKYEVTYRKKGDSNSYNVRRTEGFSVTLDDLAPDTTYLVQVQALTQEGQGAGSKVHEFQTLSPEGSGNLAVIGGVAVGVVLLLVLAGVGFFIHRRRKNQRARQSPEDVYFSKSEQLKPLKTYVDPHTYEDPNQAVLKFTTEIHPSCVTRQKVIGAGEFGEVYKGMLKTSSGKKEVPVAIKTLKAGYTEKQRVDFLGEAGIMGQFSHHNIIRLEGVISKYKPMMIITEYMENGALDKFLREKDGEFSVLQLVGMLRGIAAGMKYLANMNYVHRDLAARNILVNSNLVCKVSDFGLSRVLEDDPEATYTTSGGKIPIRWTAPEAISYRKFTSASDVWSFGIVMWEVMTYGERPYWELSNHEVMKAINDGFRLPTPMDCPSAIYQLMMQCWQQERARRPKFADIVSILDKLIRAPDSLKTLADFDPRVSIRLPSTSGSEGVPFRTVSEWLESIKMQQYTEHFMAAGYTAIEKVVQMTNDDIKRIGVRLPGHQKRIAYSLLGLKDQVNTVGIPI

[5] = molecular target: Protein-tyrosine kinase 2-beta (Homo sapiens) (UniProt Q14289); assay: Inhibition of wild-type human full length PYK2 (M1 to E967 residues) expressed in Escherichia coli BL21 assessed as residual activity at 1000 nM after 30 mins by Kinomescan method relative to control
Summary of the method: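 Single-concentration screen at 1 µM against a 456-kinase panel (KINOMEscan). Read-out is Percent Control for each kinase. Across the 403 non-mutant kinases, an S(35) selectivity score was derived as the fraction of kinases with Percent Control < 35.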

[6] = molecular target: Glycogen synthase kinase-3 beta (Homo sapiens) (UniProt P49841); assay: Inhibition of wild-type human full length GSK3B (M1 to T433 residues) expressed in HEK293 cells assessed as residual activity at 1000 nM after 30 mins by Kinomescan method relative to control; assay type: cell-based
Chain of Glycogen synthase kinase-3 beta (Homo sapiens) (P49841 whole entry, looked up, the tested form may be a part): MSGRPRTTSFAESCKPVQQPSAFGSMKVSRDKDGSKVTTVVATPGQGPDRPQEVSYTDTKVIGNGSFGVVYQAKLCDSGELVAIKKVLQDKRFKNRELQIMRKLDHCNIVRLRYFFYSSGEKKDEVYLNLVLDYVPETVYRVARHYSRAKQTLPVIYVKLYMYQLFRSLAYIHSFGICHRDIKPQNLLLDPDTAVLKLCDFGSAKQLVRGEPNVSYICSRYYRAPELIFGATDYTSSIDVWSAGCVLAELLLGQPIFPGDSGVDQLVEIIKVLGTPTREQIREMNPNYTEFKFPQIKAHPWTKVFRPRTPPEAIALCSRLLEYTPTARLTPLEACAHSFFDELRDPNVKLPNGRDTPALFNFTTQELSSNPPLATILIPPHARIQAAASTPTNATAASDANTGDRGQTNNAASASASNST
Summary of the method: (§1)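 Single-concentration screen at 1 µM across a 456-kinase KINOMEscan panel. The read-out is Percent Control for each kinase.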

[7] = test system: Epidermal growth factor receptor (Homo sapiens), P00533 [UNDEFINED MUTATION]; assay: Inhibition of human partial length EGFR L747-S752del/P753S mutant expressed in Escherichia coli BL21 assessed as residual activity at 1000 nM after 30 mins by Kinomescan method relative to control
Summary of the method: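 KINOMEscan binding panel of 456 kinases, with the test compound at a single concentration of 1 µM. Read-out is Percent Control.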

[8] = molecular target: Homeodomain-interacting protein kinase 2 (Homo sapiens) (UniProt Q9H2X6); assay: Inhibition of wild-type human partial length HIPK2 (M153 to S564 residues) expressed in HEK293 cells assessed as residual activity at 1000 nM after 30 mins by Kinomescan method relative to control; assay type: cell-based
[9] = molecular target: Mitogen-activated protein kinase 12 (Homo sapiens) (UniProt P53778); assay: Inhibition of wild-type human full length p38-gamma (M1 to L367 residues) expressed in HEK293 cells assessed as residual activity at 1000 nM after 30 mins by Kinomescan method relative to control; assay type: cell-based
Chain of Mitogen-activated protein kinase 12 (Homo sapiens) (P53778 whole entry, the tested form may be a part): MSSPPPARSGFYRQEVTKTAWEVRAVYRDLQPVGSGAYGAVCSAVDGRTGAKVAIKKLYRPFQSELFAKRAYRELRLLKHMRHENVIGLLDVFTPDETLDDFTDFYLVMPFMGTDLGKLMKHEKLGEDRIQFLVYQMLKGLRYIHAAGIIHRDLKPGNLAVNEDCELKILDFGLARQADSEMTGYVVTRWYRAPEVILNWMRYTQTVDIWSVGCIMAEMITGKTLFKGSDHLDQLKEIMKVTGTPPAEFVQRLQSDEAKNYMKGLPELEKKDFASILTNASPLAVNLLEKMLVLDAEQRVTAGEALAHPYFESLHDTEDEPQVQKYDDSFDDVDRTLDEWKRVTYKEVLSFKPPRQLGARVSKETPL

[10] = molecular target: Cyclin-dependent kinase 9 (Homo sapiens) (UniProt P50750); assay: Inhibition of wild-type human full length CDK9 (M1 to F372 residues) expressed in Escherichia coli BL21 assessed as residual activity at 1000 nM after 30 mins by Kinomescan method relative to control
Chain of Cyclin-dependent kinase 9 (Homo sapiens) (P50750 whole entry, the tested form may be a part): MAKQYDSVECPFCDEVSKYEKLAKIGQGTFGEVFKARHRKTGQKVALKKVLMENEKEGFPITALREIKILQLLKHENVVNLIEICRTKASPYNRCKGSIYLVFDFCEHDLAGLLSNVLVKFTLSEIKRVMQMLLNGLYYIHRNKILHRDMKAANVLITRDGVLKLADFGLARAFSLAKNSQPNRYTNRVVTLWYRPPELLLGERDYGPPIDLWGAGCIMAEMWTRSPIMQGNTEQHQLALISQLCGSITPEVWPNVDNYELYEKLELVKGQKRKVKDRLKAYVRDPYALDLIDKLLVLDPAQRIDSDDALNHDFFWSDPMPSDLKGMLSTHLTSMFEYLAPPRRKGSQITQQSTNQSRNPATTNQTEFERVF
Summary of the method: (§2)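 Single-point screen at a fixed 1 µM, run within a 456-kinase DiscoveRx KINOMEscan panel. Each kinase's read-out is Percent Control, i.e. signal relative to a control without compound. Hits were scored by a Percent Control < 35 cut-off, and an S(35) selectivity score was calculated across the non-mutant kinases.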

[11] = molecular target: Ribosomal protein S6 kinase beta-1 (Homo sapiens) (UniProt P23443); assay: Inhibition of wild-type human partial length S6K1 (M1 to S421 residues) expressed in HEK293 cells assessed as residual activity at 1000 nM after 30 mins by Kinomescan method relative to control; assay type: cell-based
[12] = molecular target: Serine/threonine-protein kinase Nek2 (Homo sapiens) (UniProt P51955); assay: Inhibition of wild-type human partial length NEK2 (M1 to K309 residues) expressed in Escherichia coli BL21 assessed as residual activity at 1000 nM after 30 mins by Kinomescan method relative to control
[13] = molecular target: Cyclin-dependent kinase-like 2 (Homo sapiens) (UniProt Q92772); assay: Inhibition of wild-type human partial length CDKL2 (M1 to D327 residues) expressed in Escherichia coli BL21 assessed as residual activity at 1000 nM after 30 mins by Kinomescan method relative to control
[14] = molecular target: 3-phosphoinositide-dependent protein kinase 1 (Homo sapiens) (UniProt O15530); assay: Inhibition of wild-type human full length PDPK1 (M1 to Q556 residues) expressed in Escherichia coli BL21 assessed as residual activity at 1000 nM after 30 mins by Kinomescan method relative to control; summary of the method: as §1
[15] = molecular target: Protein kinase C epsilon type (Homo sapiens) (UniProt Q02156); assay: Inhibition of wild-type human partial length PRKCE (A378 to P737 residues) expressed in HEK293 cells assessed as residual activity at 1000 nM after 30 mins by Kinomescan method relative to control; assay type: cell-based
[16] = molecular target: Mitogen-activated protein kinase 15 (Homo sapiens) (UniProt Q8TD08); assay: Inhibition of wild-type human partial length ERK8 (M1 to P437 residues) expressed in Escherichia coli BL21 assessed as residual activity at 1000 nM after 30 mins by Kinomescan method relative to control
Chain of Mitogen-activated protein kinase 15 (Homo sapiens) (Q8TD08 whole entry, the tested form may be a part): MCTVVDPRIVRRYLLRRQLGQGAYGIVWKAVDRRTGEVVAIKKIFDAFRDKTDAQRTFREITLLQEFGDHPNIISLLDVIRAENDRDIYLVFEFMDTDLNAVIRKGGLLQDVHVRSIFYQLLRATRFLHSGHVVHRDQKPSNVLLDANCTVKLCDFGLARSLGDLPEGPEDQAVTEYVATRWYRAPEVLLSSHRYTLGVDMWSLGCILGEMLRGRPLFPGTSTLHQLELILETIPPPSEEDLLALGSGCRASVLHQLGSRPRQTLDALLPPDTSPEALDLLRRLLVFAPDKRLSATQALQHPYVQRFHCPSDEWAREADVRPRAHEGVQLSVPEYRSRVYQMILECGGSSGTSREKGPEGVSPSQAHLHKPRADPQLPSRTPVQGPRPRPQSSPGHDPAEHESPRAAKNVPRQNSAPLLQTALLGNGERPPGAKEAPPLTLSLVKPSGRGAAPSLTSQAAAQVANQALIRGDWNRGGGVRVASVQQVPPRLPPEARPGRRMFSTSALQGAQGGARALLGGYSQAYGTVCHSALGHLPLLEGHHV

[17] = molecular target: Atypical kinase COQ8A, mitochondrial (Homo sapiens) (UniProt Q8NI60); assay: Inhibition of wild-type human […] ADCK3 (M280 to Q647 residues) expressed in Escherichia coli BL21 assessed as residual activity at 1000 nM after 30 mins by Kinomescan method relative to control; summary of the method: as §2
Chain of Atypical kinase COQ8A, mitochondrial (Homo sapiens) (Q8NI60 163-647 limits assumed): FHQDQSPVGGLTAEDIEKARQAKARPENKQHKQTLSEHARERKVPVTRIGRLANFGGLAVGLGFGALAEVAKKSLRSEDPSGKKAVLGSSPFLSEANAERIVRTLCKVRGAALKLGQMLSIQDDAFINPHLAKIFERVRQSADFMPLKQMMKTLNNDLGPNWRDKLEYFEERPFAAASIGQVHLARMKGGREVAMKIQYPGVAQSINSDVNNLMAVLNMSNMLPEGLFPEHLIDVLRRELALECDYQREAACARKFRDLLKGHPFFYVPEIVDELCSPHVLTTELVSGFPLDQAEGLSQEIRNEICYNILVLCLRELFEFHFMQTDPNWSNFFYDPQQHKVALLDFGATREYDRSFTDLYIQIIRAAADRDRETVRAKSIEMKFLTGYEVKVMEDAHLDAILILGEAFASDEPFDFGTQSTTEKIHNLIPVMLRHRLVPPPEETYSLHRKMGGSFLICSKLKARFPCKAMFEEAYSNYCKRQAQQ

[18] = molecular target: Activin receptor type-1-like (Homo sapiens) (UniProt P37023); assay: Inhibition of wild-type human ACVRL1 (L164 to Q503 residues) expressed in Escherichia coli BL21 assessed as residual activity at 1000 nM after 30 mins by Kinomescan method relative to control; summary of the method: as §2
Chain of Activin receptor type-1-like (Homo sapiens) (P37023 whole entry, the tested form may be a part): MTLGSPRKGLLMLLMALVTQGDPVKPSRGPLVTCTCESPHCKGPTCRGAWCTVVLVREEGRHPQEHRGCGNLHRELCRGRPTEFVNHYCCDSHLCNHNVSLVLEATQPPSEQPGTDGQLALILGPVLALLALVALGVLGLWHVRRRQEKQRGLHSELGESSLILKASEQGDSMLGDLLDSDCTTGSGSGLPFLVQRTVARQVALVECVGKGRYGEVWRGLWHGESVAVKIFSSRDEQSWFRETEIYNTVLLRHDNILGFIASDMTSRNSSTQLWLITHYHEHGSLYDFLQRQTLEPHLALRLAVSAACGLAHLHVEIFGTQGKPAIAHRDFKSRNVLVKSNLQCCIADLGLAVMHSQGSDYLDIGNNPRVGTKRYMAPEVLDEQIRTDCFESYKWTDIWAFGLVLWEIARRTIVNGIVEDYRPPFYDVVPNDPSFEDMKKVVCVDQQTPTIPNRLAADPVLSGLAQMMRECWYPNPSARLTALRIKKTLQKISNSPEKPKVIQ

[19] = molecular target: Aurora kinase B (Homo sapiens) (UniProt Q96GD4); assay: Inhibition of wild-type human partial length AURKB (D25 to A303 residues) expressed in HEK293 cells assessed as residual activity at 1000 nM after 30 mins by Kinomescan method relative to control; assay type: cell-based
Chain of Aurora kinase B (Homo sapiens) (Q96GD4 whole entry, the tested form may be a part): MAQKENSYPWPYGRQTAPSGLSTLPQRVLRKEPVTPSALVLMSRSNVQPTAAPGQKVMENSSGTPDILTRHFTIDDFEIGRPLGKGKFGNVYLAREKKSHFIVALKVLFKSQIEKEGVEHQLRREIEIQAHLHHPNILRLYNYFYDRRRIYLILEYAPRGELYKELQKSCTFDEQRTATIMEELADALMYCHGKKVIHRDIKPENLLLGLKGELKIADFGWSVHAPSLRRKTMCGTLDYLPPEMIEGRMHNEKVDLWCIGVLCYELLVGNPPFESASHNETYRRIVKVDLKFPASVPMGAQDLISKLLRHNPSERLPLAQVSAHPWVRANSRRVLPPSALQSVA

[20] = molecular target: Cyclin-dependent kinase 2 (Homo sapiens) (UniProt P24941); assay: Inhibition of wild-type human full length CDK2 (M1 to L298 residues) expressed in Escherichia coli BL21 assessed as residual activity at 1000 nM after 30 mins by Kinomescan method relative to control; summary of the method: as §2
[21] = molecular target: Fibroblast growth factor receptor 3 (Homo sapiens, UniProt P22607); assay: Inhibition of human recombinant His-tagged FGFR3 cytoplasmic domain (399 to 806 residues) expressed in baculovirus using Tyr-4 peptide after 1 hr by FRET-based Z'-Lyte assay
Chain of Fibroblast growth factor receptor 3 (P22607 whole entry, the tested form may be a part): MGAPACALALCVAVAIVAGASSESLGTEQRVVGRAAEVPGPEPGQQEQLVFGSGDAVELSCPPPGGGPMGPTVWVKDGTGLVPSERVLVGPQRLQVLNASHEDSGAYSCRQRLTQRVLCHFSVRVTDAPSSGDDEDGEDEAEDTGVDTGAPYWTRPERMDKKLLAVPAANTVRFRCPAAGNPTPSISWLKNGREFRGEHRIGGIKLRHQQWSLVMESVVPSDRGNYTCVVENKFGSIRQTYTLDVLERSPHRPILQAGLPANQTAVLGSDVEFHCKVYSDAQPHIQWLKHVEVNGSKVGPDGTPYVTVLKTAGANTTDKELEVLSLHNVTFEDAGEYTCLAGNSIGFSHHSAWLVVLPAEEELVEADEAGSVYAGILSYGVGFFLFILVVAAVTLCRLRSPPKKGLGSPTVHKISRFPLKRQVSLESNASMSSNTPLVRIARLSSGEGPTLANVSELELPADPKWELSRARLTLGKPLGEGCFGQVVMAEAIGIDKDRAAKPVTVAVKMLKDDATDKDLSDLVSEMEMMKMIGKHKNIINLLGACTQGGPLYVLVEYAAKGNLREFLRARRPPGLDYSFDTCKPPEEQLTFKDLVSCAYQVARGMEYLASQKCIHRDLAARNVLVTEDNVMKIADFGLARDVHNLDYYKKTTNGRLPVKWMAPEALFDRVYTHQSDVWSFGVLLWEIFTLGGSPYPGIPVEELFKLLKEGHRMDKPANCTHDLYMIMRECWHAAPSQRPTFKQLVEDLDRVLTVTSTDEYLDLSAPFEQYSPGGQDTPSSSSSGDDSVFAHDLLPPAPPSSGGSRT

## COc1cc(OC)c(Cl)c(N2Cc3cnc(Nc4ccc(F)cc4)nc3N(C3CCN(C(=O)/C=C/CN(C)C)CC3)C2=O)c1Cl
[1]
  Activity: 100%
[2]
  Activity: 99%
[3]
  Activity: 100%
[4]
  Activity: 100%
[5]
  Activity: 91%
[6]
  Activity: 100%
[7]
  Activity: 100%
[8]
  Activity: 100%
[9]
  Activity: 89%
[10]
  Activity: 97%
[11]
  Activity: 92%
[12]
  Activity: 53%
[13]
  Activity: 96%
[14]
  Activity: 67%
[15]
  Activity: 89%
[16]
  Activity: 100%
[17]
  Activity: 100%
[18]
  Activity: 100%
[19]
  Activity: 95%
[20]
  Activity: 100%
[21]
  IC50: 5.07 nM
